Results on ten molecules are retold here after ChEMBL document CHEMBL4808224, “Rational Design of Original Fused-Cycle Selective Inhibitors of Tryptophan 2,3-Dioxygenase” (J Med Chem, 2021).

Activity calls are given as the source filed them. No cut-off for these calls is given here.

Series [1] can be described thus: Cytotoxicity against mouse P815B cells incubated for 2 to 4 hrs by MTS assay. The series is classed as cell-based, P815. The following applies: time 2-4 hrs, read-out: LD50 (the source's name). An outline of the steps:
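1 × 10⁵ cells per well in DMEM; MTS with PMS, diluted in PBS, added to the wells; incubated 2–4 h at 37 °C; absorbance read at 490 nm.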

Series [2] can be described thus: Cysteamine reactivity assessed as aromatic signals at 1 mM measured after 30 mins by 1H NMR spectroscopy. The following applies: 0.5 h, 1000 µM. In kind it is physicochemical.
The nature of series [3]: Cysteamine reactivity assessed as aromatic signals at 1 mM measured after 30 mins by LC-MS/MS analysis. In kind it is physicochemical. The following applies: 0.5 h, 1000 µM.
Series [4] can be described thus: Toxicity in mouse P815 cells assessed as cell cycle distribution at > 100 uM measured after 6 to 12 hrs by propidium iodide DNA staining based flow cytometry. The following applies: time 6-12 hrs. On the technique in general: In flow cytometry, cells or beads pass a laser one at a time.
The target in series [5] is Indoleamine 2,3-dioxygenase 1 (Homo sapiens) (UniProt P14902). Description: Inhibition of human IDO1 assessed as reduction in kynurenine production at 100 uM using tryptophan as substrate by enzymatic assay.
The target is the same in series [6]. As to the kind of experiment: Inhibition of human IDO1 assessed as reduction in kynurenine production at 100 uM using tryptophan as substrate by cellular assay.
Series [7] in a line: Metabolic stability in liver microsomes (unknown origin) assessed as half life at 10 uM by UPLC analysis. In kind it is ADME, Microsome.
Series [8] concerns the target Tryptophan 2,3-dioxygenase (Homo sapiens, UniProt P48775). As to the kind of experiment: Inhibition of human TDO2 expressed in HEK293E cells assessed as reduction in N-formylkynurenine formation using tryptophan as substrate measured after 24 hrs by HPLCC based UV spectrometry. In kind it is cell-based, HEK2936E.

Sequence of Indoleamine 2,3-dioxygenase 1 (Homo sapiens) (P14902 whole entry, looked up): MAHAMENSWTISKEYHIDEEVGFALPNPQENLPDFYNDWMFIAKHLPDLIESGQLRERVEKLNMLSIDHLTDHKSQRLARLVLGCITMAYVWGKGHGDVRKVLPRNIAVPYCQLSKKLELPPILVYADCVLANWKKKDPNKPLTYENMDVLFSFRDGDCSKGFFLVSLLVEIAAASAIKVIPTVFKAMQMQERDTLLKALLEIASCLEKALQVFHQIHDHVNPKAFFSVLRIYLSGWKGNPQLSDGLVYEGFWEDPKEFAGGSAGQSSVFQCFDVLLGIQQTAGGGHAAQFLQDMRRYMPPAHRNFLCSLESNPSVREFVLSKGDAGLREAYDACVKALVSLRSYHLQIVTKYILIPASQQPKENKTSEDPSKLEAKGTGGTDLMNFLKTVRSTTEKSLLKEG
Sequence of Tryptophan 2,3-dioxygenase (P48775 whole entry): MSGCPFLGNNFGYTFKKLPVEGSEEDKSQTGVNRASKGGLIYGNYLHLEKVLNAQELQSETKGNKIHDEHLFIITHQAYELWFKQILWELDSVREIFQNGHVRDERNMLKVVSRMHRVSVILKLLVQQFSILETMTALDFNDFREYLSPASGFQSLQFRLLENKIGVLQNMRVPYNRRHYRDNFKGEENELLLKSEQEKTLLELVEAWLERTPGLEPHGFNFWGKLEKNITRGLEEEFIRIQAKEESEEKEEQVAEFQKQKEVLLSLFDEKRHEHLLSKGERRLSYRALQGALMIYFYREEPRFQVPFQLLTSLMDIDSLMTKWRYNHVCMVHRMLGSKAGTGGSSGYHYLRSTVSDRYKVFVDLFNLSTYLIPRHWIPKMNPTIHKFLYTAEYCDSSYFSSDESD

On to `c1ccc2c(-c3ccc4n[nH]nc4c3)c[nH]c2c1`, for which the CC50 in series [1] is over 100 µM. Further, the Drug metabolism result in series [2] and in series [3] was “Metabolite_Notdetected” in each case. Also, the Activity result in series [4] is reported as “Non-Toxic”.
As to `Fc1ccc2c(/C=C/c3cccnc3)c[nH]c2c1`, in series [1], the CC50 was over 80 µM. Further, the inhibition entry in series [5] and in series [6] was “inactive” in each case.
Regarding `c1ccc2c(-c3ccc4ccncc4c3)c[nH]c2c1`, the CC50 in series [1] was over 20 µM.
Still for that read-out and setting: next, `O=C1NCC2C=CC(c3c[nH]c4ccccc34)=CC2N1` (stereo not given): over 30 µM; `c1ccc2c(-c3ccc4cnccc4c3)c[nH]c2c1`: over 30 µM.
As a reminder, the half-life is the time in which the quantity being followed falls by half. As for `FC(F)(F)Cn1nnc2ccc(-c3c[nH]c4ccccc34)cc21`, the half-life at 10 µM in series [7] stood at 45 min.
As for `Fc1ccc2c(/C=C/c3nnn[nH]3)c[nH]c2c1`, the CC50 in series [1] is over 100 µM. The half-life at 10 µM in series [7] is over 1440 min. In addition, the inhibition entry in series [5] and in series [6] was “inactive” in each case. For the same molecule, the Drug metabolism result in series [2] and in series [3] was “Metabolite_Detected” throughout.
As for `c1ccc2c(-c3ccc4ncncc4c3)c[nH]c2c1`, in series [1], the CC50 is over 100 µM.
The same measure, in the same setting: in the case of `c1ccc2c(-c3ccc4cncnc4c3)c[nH]c2c1` it was over 100 µM.
Broadly, the IC50 is the midpoint of a concentration-inhibition curve. `O=S(=O)(c1ccc(-c2c[nH]c3cc(F)ccc23)cn1)N1CCNCC1`: the IC50 in series [8] turned out to be 3.2 µM.
